Values joined by “and” are separate entries in the source; they are usually repeats but may differ in a detail not shown here. Equal entries are not always repeated.
Tests used:
Rattus norvegicus [1] = experiment: In vivo accumulation of DOPA in limbic of rat brain at a dose of 0.1 umol/kg.; format: functional
Outline: (§1)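 Rats, reserpine-pretreated (5 mg/kg, i.e. 9 μmol/kg sc, 6 h before) or nonpretreated, given test hydrochloride sc in the neck (injection volume 5 mL/kg). Decarboxylase inhibitor NSD 1015 (100 mg/kg ip or 60 mg/kg sc) given 30 min later; decapitation after another 30 min. Brain dissected on ice into striatum, limbic system, hemispheres, brain stem. Homogenized in 0.1 M perchloric acid with α-methyl-DOPA internal standard; DOPA measured by ion-pair reversed-phase HPLC with electrochemical detection.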

Rattus norvegicus [2] = experiment: In vivo accumulation of DOPA in striatum of rat brain at a dose of 0.32 umol/kg.; format: functional; outline: as §1
Rattus norvegicus [3] = experiment: In vivo accumulation of 5-HTP in striatum of rat brain at a dose of 0.1 umol/kg.; format: functional
Outline: (§2)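 Hydrochlorides given sc in the neck (5 mL/kg) to rats, either untreated or reserpine-pretreated (5 mg/kg sc, 6 h before). Decarboxylase inhibitor NSD 1015 (100 mg/kg ip or 60 mg/kg sc) given 30 min later; rats decapitated after another 30 min. Striatum, limbic system, hemispheres and brain stem dissected on ice and homogenized in 0.1 M perchloric acid with α-methyl-DOPA internal standard. DOPA, DA, 5-HTP and 5-HT measured by ion-pair reversed-phase HPLC with electrochemical detection.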

Rattus norvegicus [4] = experiment: In vivo accumulation of DA in striatum of rat brain at a dose of 1 umol/kg.; format: functional; outline: as §2
Rattus norvegicus [5] = experiment: In vivo accumulation of 5-HT in limbic of rat brain at a dose of 0.1 umol/kg.; format: functional, Limbic system; outline: as §2
Rattus norvegicus [6] = experiment: In vivo accumulation of DA in striatum of rat brain at a dose of 0.1 umol/kg.; format: functional; outline: as §2
Rattus norvegicus [7] = experiment: In vivo accumulation of 5-HT in striatum of rat brain at a dose of 0.32 umol/kg.; format: functional; outline: as §2
Rattus norvegicus [8] = experiment: In vivo accumulation of DOPA in brain stem of rat brain at a dose of 1 umol/kg.; format: functional; outline: as §2
Rattus norvegicus [9] = experiment: In vivo accumulation of 5-HTP in limbic of rat brain at a dose of 0.1 umol/kg.; format: functional; outline: as §2
Rattus norvegicus [10] = experiment: In vivo accumulation of 5-HTP in brain stem of rat brain at a dose of 0.32 umol/kg.; format: functional; outline: as §2
Rattus norvegicus [11] = experiment: In vivo accumulation of 5-HT in striatum of rat brain at a dose of 0.1 umol/kg.; format: functional; outline: as §2
Rattus norvegicus [12] = experiment: In vivo accumulation of DOPA in striatum of rat brain at a dose of 1 umol/kg.; format: functional; outline: as §1
Rattus norvegicus [13] = experiment: In vivo accumulation of 5-HTP in brain stem of rat brain at a dose of 0.1 umol/kg.; format: functional; outline: as §2
Rattus norvegicus [14] = experiment: In vivo accumulation of 5-HTP in hemisphere of rat brain at a dose of 1 umol/kg.; format: functional; outline: as §2
Rattus norvegicus [15] = experiment: In vivo accumulation of 5-HT in striatum of rat brain at a dose of 1 umol/kg.; format: functional; outline: as §2
Rattus norvegicus [16] = experiment: In vivo accumulation of 5-HT in limbic of rat brain at a dose of 1 umol/kg.; format: functional; outline: as §2
Rattus norvegicus [17] = experiment: In vivo accumulation of DOPA in brain stem of rat brain at a dose of 0.32 umol/kg.; format: functional; outline: as §2
Rattus norvegicus [18] = experiment: In vivo accumulation of DOPA in limbic of rat brain at a dose of 1 umol/kg.; format: functional; outline: as §1
Rattus norvegicus [19] = experiment: In vivo accumulation of DOPA in striatum of rat brain at a dose of 0.1 umol/kg.; format: functional; outline: as §1
Rattus norvegicus [20] = experiment: In vivo accumulation of DOPA in limbic of rat brain at a dose of 0.32 umol/kg.; format: functional; outline: as §1
Rattus norvegicus [21] = experiment: In vivo accumulation of DOPA in hemisphere of rat brain at a dose of 0.1 umol/kg.; format: functional; outline: as §1
Rattus norvegicus [22] = experiment: In vivo accumulation of 5-HTP in brain stem of rat brain at a dose of 1 umol/kg.; format: functional; outline: as §2
Rattus norvegicus [23] = experiment: In vivo accumulation of DOPA in brain stem of rat brain at a dose of 0.1 umol/kg.; format: functional; outline: as §2
Rattus norvegicus [24] = experiment: In vivo accumulation of DA in striatum of rat brain at a dose of 0.32 umol/kg.; format: functional; outline: as §2
Rattus norvegicus [25] = experiment: In vivo accumulation of 5-HTP in striatum of rat brain at a dose of 1 umol/kg.; format: functional; outline: as §2
Rattus norvegicus [26] = experiment: In vivo accumulation of 5-HTP in limbic of rat brain at a dose of 1 umol/kg.; format: functional; outline: as §2
Rattus norvegicus [27] = experiment: In vivo accumulation of 5-HTP in hemisphere of rat brain at a dose of 0.32 umol/kg.; format: functional; outline: as §2
Rattus norvegicus [28] = experiment: In vivo accumulation of 5-HTP in limbic of rat brain at a dose of 0.32 umol/kg.; format: functional; outline: as §2
Rattus norvegicus [29] = experiment: In vivo accumulation of DOPA in hemisphere of rat brain at a dose of 0.32 umol/kg.; format: functional; outline: as §1
Rattus norvegicus [30] = experiment: In vivo accumulation of 5-HTP in striatum of rat brain at a dose of 0.32 umol/kg.; format: functional; outline: as §2
Rattus norvegicus [31] = experiment: In vivo accumulation of 5-HTP in hemisphere of rat brain at a dose of 0.1 umol/kg.; format: functional; outline: as §2
Rattus norvegicus [32] = experiment: In vivo accumulation of 5-HT in limbic of rat brain at a dose of 0.32 umol/kg.; format: functional; outline: as §2
Rattus norvegicus [33] = experiment: In vivo accumulation of DOPA in limbic of rat brain at a dose of 3.2 umol/kg.; format: functional; outline: as §1
Rattus norvegicus [34] = experiment: In vivo accumulation of 5-HTP in hemisphere of rat brain at a dose of 3.2 umol/kg.; format: functional; outline: as §2
Rattus norvegicus [35] = experiment: In vivo accumulation of 5-HTP in limbic of rat brain at a dose of 3.2 umol/kg.; format: functional; outline: as §2
Rattus norvegicus [36] = experiment: In vivo accumulation of DOPA in hemisphere of rat brain at a dose of 3.2 umol/kg.; format: functional; outline: as §1
Rattus norvegicus [37] = experiment: In vivo accumulation of DOPA in brain stem of rat brain at a dose of 3.2 umol/kg.; format: functional; outline: as §2
Rattus norvegicus [38] = experiment: In vivo accumulation of 5-HT in striatum of rat brain at a dose of 3.2 umol/kg.; format: functional; outline: as §2
Rattus norvegicus [39] = experiment: In vivo accumulation of 5-HT in limbic of rat brain at a dose of 3.2 umol/kg.; format: functional; outline: as §2
Rattus norvegicus [40] = experiment: In vivo accumulation of DA in striatum of rat brain at a dose of 3.2 umol/kg.; format: functional; outline: as §2
Rattus norvegicus [41] = experiment: In vivo accumulation of DOPA in striatum of rat brain at a dose of 3.2 umol/kg.; format: functional; outline: as §1
Rattus norvegicus [42] = experiment: In vivo accumulation of 5-HTP in brain stem of rat brain at a dose of 3.2 umol/kg.; format: functional; outline: as §2
Rattus norvegicus [43] = experiment: In vivo accumulation of 5-HTP in striatum of rat brain at a dose of 3.2 umol/kg.; format: functional; outline: as §2

Row | Structure (SMILES) | Control (Rattus norvegicus [2]) | Control (Rattus norvegicus [4]) | Control (Rattus norvegicus [7]) | Control (Rattus norvegicus [8]) | Control (Rattus norvegicus [10]) | Control (Rattus norvegicus [12]) | Control (Rattus norvegicus [14]) | Control (Rattus norvegicus [15]) | Control (Rattus norvegicus [16]) | Control (Rattus norvegicus [17]) | Control (Rattus norvegicus [18]) | Control (Rattus norvegicus [20]) | Control (Rattus norvegicus [22]) | Control (Rattus norvegicus [24]) | Control (Rattus norvegicus [25]) | Control (Rattus norvegicus [26]) | Control (Rattus norvegicus [27]) | Control (Rattus norvegicus [28]) | Control (Rattus norvegicus [29]) | Control (Rattus norvegicus [30]) | further results
1 | CCCN1CCC[C@H]2c3c(O)cccc3CC[C@@H]21 | 113.6% | 115.8% | 81.6% | 133.3% | 70.7% | 117.6% | 43% | 134.9% | 170.1% | 110.1% | 107.3% and 111% | 115.9% and 107.8% | 61.1% | 108.2% | 44.7% | 52.3% | 60.8% | 69.7% | 114% | 51.5% | Control (Rattus norvegicus [1]): 95.9% and 124.5%; Control (Rattus norvegicus [3]): 55.3%; Control (Rattus norvegicus [5]): 126.7%; Control (Rattus norvegicus [6]): 123.1%; Control (Rattus norvegicus [9]): 85.1%; Control (Rattus norvegicus [11]): 98.1%; Control (Rattus norvegicus [13]): 90.8%; Control (Rattus norvegicus [19]): 109.3%; Control (Rattus norvegicus [21]): 97%; Control (Rattus norvegicus [23]): 93.2%; Control (Rattus norvegicus [31]): 74.7%; Control (Rattus norvegicus [32]): 138.1%
2 | CCCN1CCC[C@@H]2c3c(O)cccc3CC[C@H]21 | 109.4% | 129.5% | 107.1% | 102.9% | 76.1% | 116.2% | 51.9% | 113.2% | 119.3% | 87% | 85.5% and 95.2% | 91.1% and 114.1% | 65.3% | 110.6% | 56.3% | 58.5% | 70.9% | 85.1% | 111% | 69.9% | Control (Rattus norvegicus [33]): 111.4% and 118.2%; Control (Rattus norvegicus [34]): 50.6%; Control (Rattus norvegicus [35]): 50.3%; Control (Rattus norvegicus [36]): 119%; Control (Rattus norvegicus [37]): 125.1%; Control (Rattus norvegicus [38]): 128.8%; Control (Rattus norvegicus [39]): 144.1%; Control (Rattus norvegicus [40]): 120.2%; Control (Rattus norvegicus [41]): 99.6%; Control (Rattus norvegicus [42]): 59.9%; Control (Rattus norvegicus [43]): 34%; Control (Rattus norvegicus [32]): 108.1%
